In ChEMBL document CHEMBL3259575, “Evaluation of a large library of (thiazol-2-yl)hydrazones and analogues as histone acetyltransferase inhibitors: enzyme and cellular studies” (2014):
Activity calls are given as the source filed them. The rule behind the calls is not given here.

Tests used:
[1] = molecular target: Histone acetyltransferase p300 (Homo sapiens) (UniProt Q09472); experiment: Inhibition of recombinant human p300 catalytic domain (1284 to 1673 aa) using histone H3 at 200 uM after 1 hr by radiochemical assay in presence of [acetyl-3H]-acetyl coenzyme A
U-937 [2] = experiment: Cell cycle arrest in human U937 cells assessed as reduction in cells at S phase at 100 uM after 30 hrs by propidium iodide-based flow cytometry relative to control; assay type: functional
Outline: (§1)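 Cells kept at 37 °C, 5% CO2 in RPMI-1640 with 10% heat-inactivated FBS, penicillin, streptomycin, L-glutamine, amphotericin B; plated at 2 × 10^5 cells/mL, exposed 30 h, then suspended in PBS with 0.1% sodium citrate, 0.1% NP40 and propidium iodide; 30 min room temperature in dark; flow cytometry, cell-cycle phase distribution versus untreated control.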

[3] = molecular target: Histone acetyltransferase p300 (Homo sapiens) (UniProt Q09472); experiment: Inhibition of recombinant human p300 catalytic domain (1284 to 1673 aa) using histone H3 at 400 uM after 1 hr by radiochemical assay in presence of [acetyl-3H]-acetyl coenzyme A
[4] = molecular target: Histone acetyltransferase KAT2B (Homo sapiens) (UniProt Q92831); experiment: Inhibition of recombinant human PCAF catalytic domain (492 to 658 aa) using histone H3 at 100 uM after 1 hr by radiochemical assay in presence of [acetyl-3H]-acetyl coenzyme A
U-937 [5] = experiment: Induction of human U937 cell differentiation assessed as CD11c expression at 100 uM after 30 hrs by propidium iodide-based flow cytometry relative to control; assay type: functional
Outline: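 U937 cells treated 30 h, then stained 1 h at 4 °C in dark with PE-conjugated anti-CD11c (mouse IgG1-PE isotype for controls), washed, resuspended in PBS with propidium iodide; flow cytometry, CD11c-positive percentage after subtracting PI-positive dead cells, versus control.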

U-937 [6] = experiment: Cell cycle arrest at G1 phase in human U937 cells at 100 uM after 30 hrs by propidium iodide-based flow cytometry relative to control; assay type: functional; outline: as §1
[7] = molecular target: Histone acetyltransferase p300 (Homo sapiens) (UniProt Q09472); experiment: Inhibition of recombinant human p300 catalytic domain (1284 to 1673 aa) using histone H3 at 100 uM after 1 hr by radiochemical assay in presence of [acetyl-3H]-acetyl coenzyme A
U-937 [8] = experiment: Induction of apoptosis in human U937 cells at 100 uM after 30 hrs by FACS analysis relative to control; assay type: functional
Outline: (§2)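 Cells cultured at 37 °C, 5% CO2 in RPMI-1640 plus 10% heat-inactivated FBS and antibiotics; treated 30 h; apoptosis read by FACS as the pre-G1 population, compared with untreated control.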

U-937 [9] = experiment: Induction of apoptosis in human U937 cells at 100 uM after 30 hrs by FACS analysis relative to control relative to CPTH6; assay type: functional
HCT-116 [10] = experiment: Induction of apoptosis in human HCT116 cells at 100 uM after 30 hrs by FACS analysis relative to control; assay type: functional; outline: as §2
U-937 [11] = experiment: Induction of apoptosis in human U937 cells at 100 uM after 30 hrs by FACS analysis relative to control in presence of CPTH6; assay type: functional, cell-based
HCT-116 [12] = experiment: Cell cycle arrest at G1 phase in human HCT116 cells at 100 uM after 30 hrs by propidium iodide-based flow cytometry relative to control; assay type: functional; outline: as §1

Sequence of Histone acetyltransferase KAT2B (Homo sapiens) (Q92831 whole entry, looked up, the tested form may be a part): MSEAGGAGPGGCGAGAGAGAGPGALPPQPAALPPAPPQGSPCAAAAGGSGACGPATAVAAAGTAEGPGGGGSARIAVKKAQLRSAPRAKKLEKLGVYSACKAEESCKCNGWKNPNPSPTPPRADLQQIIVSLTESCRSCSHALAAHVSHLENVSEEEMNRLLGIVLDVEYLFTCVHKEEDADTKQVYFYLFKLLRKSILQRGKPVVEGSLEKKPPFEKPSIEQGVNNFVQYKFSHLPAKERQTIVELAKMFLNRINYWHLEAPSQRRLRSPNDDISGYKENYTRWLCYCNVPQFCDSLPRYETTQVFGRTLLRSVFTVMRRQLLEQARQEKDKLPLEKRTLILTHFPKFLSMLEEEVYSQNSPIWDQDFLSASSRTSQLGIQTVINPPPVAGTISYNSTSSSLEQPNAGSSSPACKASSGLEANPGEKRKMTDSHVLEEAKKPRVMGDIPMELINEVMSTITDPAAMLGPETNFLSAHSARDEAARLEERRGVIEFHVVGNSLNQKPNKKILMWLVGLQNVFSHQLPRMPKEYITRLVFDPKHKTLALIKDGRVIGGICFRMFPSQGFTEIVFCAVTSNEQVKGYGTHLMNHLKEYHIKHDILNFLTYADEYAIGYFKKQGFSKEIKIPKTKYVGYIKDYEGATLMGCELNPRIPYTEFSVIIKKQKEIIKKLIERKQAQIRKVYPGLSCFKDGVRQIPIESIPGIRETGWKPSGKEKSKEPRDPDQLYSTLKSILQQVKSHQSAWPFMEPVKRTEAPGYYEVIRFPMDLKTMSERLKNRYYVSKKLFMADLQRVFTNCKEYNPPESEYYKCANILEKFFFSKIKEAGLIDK
Sequence of Histone acetyltransferase p300 (Homo sapiens) (Q09472 whole entry, the tested form may be a part): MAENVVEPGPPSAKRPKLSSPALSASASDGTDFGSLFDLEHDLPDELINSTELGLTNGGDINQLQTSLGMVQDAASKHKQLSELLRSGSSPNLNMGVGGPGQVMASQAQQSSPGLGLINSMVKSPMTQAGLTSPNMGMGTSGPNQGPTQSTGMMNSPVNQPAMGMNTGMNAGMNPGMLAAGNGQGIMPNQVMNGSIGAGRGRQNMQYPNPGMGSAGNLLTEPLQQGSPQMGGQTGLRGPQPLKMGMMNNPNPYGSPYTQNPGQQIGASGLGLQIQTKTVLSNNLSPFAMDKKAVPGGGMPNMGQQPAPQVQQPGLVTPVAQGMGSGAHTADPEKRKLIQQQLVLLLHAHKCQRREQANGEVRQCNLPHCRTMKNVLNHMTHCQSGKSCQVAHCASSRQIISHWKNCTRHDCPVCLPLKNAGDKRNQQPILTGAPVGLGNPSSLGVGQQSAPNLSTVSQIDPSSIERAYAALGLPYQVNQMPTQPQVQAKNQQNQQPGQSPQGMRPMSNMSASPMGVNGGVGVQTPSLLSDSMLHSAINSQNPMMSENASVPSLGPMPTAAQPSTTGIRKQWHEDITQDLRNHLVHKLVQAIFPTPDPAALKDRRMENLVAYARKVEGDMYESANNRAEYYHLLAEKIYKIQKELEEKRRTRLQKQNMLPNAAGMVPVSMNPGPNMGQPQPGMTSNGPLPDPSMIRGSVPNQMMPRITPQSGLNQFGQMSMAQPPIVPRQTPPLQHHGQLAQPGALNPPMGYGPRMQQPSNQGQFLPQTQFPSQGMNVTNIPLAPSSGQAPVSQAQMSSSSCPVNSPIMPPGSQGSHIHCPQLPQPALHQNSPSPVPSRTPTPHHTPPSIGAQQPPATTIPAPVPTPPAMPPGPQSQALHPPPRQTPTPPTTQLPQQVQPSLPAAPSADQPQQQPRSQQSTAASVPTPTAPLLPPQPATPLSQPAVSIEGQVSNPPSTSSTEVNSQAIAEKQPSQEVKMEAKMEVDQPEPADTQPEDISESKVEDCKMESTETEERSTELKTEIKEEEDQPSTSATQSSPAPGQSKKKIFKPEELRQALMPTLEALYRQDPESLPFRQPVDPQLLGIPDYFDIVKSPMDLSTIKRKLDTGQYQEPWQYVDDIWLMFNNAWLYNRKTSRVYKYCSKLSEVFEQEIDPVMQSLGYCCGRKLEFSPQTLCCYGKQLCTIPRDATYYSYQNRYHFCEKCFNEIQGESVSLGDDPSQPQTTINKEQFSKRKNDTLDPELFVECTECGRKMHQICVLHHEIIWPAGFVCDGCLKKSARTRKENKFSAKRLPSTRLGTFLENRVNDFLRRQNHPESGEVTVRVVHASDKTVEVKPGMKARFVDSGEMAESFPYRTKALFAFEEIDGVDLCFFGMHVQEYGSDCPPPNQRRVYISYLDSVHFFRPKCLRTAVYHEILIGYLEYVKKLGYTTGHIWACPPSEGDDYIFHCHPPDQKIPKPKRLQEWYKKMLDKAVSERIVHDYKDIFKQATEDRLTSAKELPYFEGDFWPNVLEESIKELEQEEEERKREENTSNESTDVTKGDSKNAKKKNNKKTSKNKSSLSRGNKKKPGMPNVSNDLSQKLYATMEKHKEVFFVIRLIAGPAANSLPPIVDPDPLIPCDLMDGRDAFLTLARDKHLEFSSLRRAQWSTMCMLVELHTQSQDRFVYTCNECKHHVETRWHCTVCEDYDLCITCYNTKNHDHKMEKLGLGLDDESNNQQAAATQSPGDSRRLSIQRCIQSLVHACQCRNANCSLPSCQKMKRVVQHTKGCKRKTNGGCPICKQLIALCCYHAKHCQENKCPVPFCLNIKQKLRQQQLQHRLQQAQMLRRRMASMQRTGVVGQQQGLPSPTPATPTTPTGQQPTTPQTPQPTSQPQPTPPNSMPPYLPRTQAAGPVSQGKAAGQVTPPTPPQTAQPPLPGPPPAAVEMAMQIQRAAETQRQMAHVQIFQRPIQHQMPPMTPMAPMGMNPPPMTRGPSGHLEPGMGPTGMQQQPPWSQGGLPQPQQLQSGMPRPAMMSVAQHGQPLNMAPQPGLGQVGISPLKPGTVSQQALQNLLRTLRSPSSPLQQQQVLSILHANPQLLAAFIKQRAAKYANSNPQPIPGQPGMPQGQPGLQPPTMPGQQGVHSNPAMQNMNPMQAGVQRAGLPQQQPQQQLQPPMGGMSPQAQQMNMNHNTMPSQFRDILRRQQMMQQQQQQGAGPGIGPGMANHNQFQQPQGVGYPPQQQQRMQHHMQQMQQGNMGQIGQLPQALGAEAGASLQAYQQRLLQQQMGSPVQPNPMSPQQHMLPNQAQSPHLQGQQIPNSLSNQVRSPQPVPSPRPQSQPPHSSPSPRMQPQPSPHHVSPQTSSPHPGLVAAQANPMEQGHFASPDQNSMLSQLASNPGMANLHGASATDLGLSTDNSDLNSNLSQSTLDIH

| Structure (SMILES) | inhibition [1] | inhibition [3] | inhibition [4] | inhibition [7] | Activity (U-937 [2]) | Activity (U-937 [5]) | Activity (U-937 [6]) | Activity (U-937 [8]) | fold change (FC) (U-937 [9]) | Activity (HCT-116 [10]) | Activity (U-937 [11]) | Activity (HCT-116 [12]) |
| --- | --- | --- | --- | --- | --- | --- | --- | --- | --- | --- | --- | --- |
| C/C(=N/Nc1nc(-c2ccc(Cl)cc2)cs1)c1ccccn1 | 69% | 87% | 10% | 51% | Active | Active | Active |  |  |  |  |  |
| Clc1ccc(-c2csc(N/N=C\c3c[nH]c4ccccc34)n2)cc1 | 79% | 97% | 0% | 61% |  | Active |  | 44% | 1.5 | 10% | Active |  |
| CC(C)=NNc1nc(-c2cccc([N+](=O)[O-])c2)cs1 | 54% | 76% | 7% | 33% |  |  |  |  |  | 10% |  | Active |

Now from value to compound, other results behind:

| inhibition [1] | inhibition [3] | inhibition [4] | inhibition [7] | Structure (SMILES) | Activity (U-937 [2]) | Activity (U-937 [5]) | Activity (U-937 [6]) | Activity (U-937 [8]) | fold change (FC) (U-937 [9]) | Activity (HCT-116 [10]) | Activity (U-937 [11]) | Activity (HCT-116 [12]) |
| --- | --- | --- | --- | --- | --- | --- | --- | --- | --- | --- | --- | --- |
| 52% | 69% | 13% | 41% | CC1CC/C(=N/Nc2nc(-c3cc4ccccc4oc3=O)cs2)C1 (stereo not drawn) |  |  |  |  |  |  |  | Active |
| 86% | 97% | 11% | 62% | C/C(=N/Nc1nc(-c2ccc(Cl)cc2)cs1)c1cc2ccccc2oc1=O |  | Active |  | 44% | 1.5 | 10% | Active |  |
| 62% | 91% | 12% | 35% | Fc1ccc(-c2csc(NN=C3CCCC3)n2)cc1 | Active | Active | Active | 44% | 1.5 | 10% | Active | Active |
